# According to ChEMBL document CHEMBL3352678, “Synthesis and acetylcholinesterase inhibitory activity of Mannich base derivatives flavokawain B” (Bioorg Med Chem Lett, 2014):
# B1: Acetylcholinesterase (Rattus norvegicus), P37136 (protein)
# chain: MRPPWYPLHTPSLASPLLFLLLSLLGGGARAEGREDPQLLVRVRGGQLRGIRLKAPGGPVSAFLGIPFAEPPVGSRRFMPPEPKRPWSGILDATTFQNVCYQYVDTLYPGFEGTEMWNPNRELSEDCLYLNVWTPYPRPTSPTPVLIWIYGGGFYSGASSLDVYDGRFLAQVEGTVLVSMNYRVGTFGFLALPGSREAPGNVGLLDQRLALQWVQENIAAFGGDPMSVTLFGESAGAASVGMHILSLPSRSLFHRAVLQSGTPNGPWATVSAGEARRRATLLARLVGCPPGGAGGNDTELISCLRTRPAQDLVDHEWHVLPQESIFRFSFVPVVDGDFLSDTPDALINTGDFQDLQVLVGVVKDEGSYFLVYGVPGFSKDNESLISRAQFLAGVRIGVPQASDLAAEAVVLHYTDWLHPEDPAHLRDAMSAVVGDHNVVCPVAQLAGRLAAQGARVYAYIFEHRASTLTWPLWMGVPHGYEIEFIFGLPLDPSLNYTVEERIFAQRLMQYWTNFARTGDPNDPRDSKSPRWPPYTTAAQQYVSLNLKPLEVRRGLRAQTCAFWNRFLPKLLSATDTLDEAERQWKAEFHRWSSYMVHWKNQFDHYSKQERCSDL
# How the values were obtained:
# [1] = compound: COc1cc(OC)c(C(=O)/C=C/c2ccccc2)c(O)c1CN1CCCCC1; test: Inhibition of Sprague-Dawley rat brain AChE using acetylthiocholin iodide as substrate at 2.2 uM by Michaelis-Menten equation
# Procedure, shortened: (§1)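 Kinetic analysis: Km and vmax were determined at several inhibitor concentrations. Ki for the free enzyme came from a linear replot of slope against inhibitor concentration. Ki′ for the enzyme–substrate complex came from a linear replot of intercept against inhibitor concentration.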
# [2] = compound: COc1cc(OC)c(C(=O)/C=C/c2ccccc2)c(O)c1CN1CCCCC1; test: Inhibition of Sprague-Dawley rat brain AChE using acetylthiocholin iodide as substrate at 4.4 uM by Michaelis-Menten equation; procedure, shortened: as §1
protein,measurement,setting,value
B1,Km,[1],4.18 mM
same,Vmax,[1],0.0288 deltaA/min
same,Km,[2],4.63 mM
same,Vmax,[2],0.0212 deltaA/min
